# Several values for one entry are separate records, joined by “and”; a condition that tells them apart may be missing. Equal entries are not always repeated.
# Assays:
# HepG2 [1] = experiment: Inhibition of ATP levels in HepG2 cells was measured at 28.2 uM concentration.; type: functional, Homo sapiens; parameters: scale not given: the % may be the effect or the level left
# HepG2 [2] = experiment: Inhibition of cholesterol synthesis in HepG2 cells was measured at 10 uM concentration.; type: functional, Homo sapiens; parameters: scale not given: the % may be the effect or the level left
# How it was run: (§1)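 Compounds were applied to HepG2 cells as their γ-lactone prodrugs. De novo cholesterol synthesis, fatty acid synthesis and cellular ATP levels were each expressed as % of control. Significance was marked at p < 0.001.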
# HepG2 [3] = experiment: Inhibition of fatty acid synthesis in HepG2 cells was measured at 3 uM concentration.; type: functional, Homo sapiens; parameters: scale not given: the % may be the effect or the level left; how it was run: as §1
# HepG2 [4] = experiment: Inhibition of fatty acid synthesis in HepG2 cells was measured at 10 uM concentration.; type: functional, Homo sapiens; parameters: scale not given: the % may be the effect or the level left; how it was run: as §1
# Rattus norvegicus [5] = experiment: % Reduction of plasma triglyceride in the rat was measured at dose 37.5 mg/kg/d; type: functional
# How it was run: (§2)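 Male Sprague-Dawley rats were kept on a reverse 12 h light/12 h dark cycle with free access to RM1 powdered diet and water. Compound was given orally by gavage as two doses 24 h apart. Blood was drawn mid dark cycle, 4 h after the second dose, into EDTA. Plasma was separated at 1500g for 15 min. Triglyceride was measured enzymatically (GPO-PAP) and reported as % reduction from control.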
# HepG2 [6] = experiment: Inhibition of ATP levels in HepG2 cells was measured at 10 uM concentration.; type: functional, Homo sapiens; parameters: scale not given: the % may be the effect or the level left; how it was run: as §1
# HepG2 [7] = experiment: Inhibition of ATP levels in HepG2 cells was measured at 3 uM concentration.; type: functional, Homo sapiens; parameters: scale not given: the % may be the effect or the level left; how it was run: as §1
# HepG2 [8] = experiment: Inhibition of cholesterol synthesis in HepG2 cells was measured at 3 uM concentration.; type: functional, Homo sapiens; parameters: scale not given: the % may be the effect or the level left; how it was run: as §1
# Rattus norvegicus [9] = experiment: % Reduction of plasma triglyceride in the rat was measured at dose 75 mg/kg/d; type: functional; how it was run: as §2
# HepG2 [10] = experiment: Inhibition of fatty acid synthesis in HepG2 cells was measured at 5 uM concentration.; type: functional, Homo sapiens; parameters: scale not given: the % may be the effect or the level left; how it was run: as §1
# HepG2 [11] = experiment: Inhibition of cholesterol synthesis in HepG2 cells was measured at 5 uM concentration.; type: functional, Homo sapiens; parameters: scale not given: the % may be the effect or the level left; how it was run: as §1
# HepG2 [12] = experiment: (§3) Inhibition of fatty acid synthesis in HepG2 cells was measured at 15 uM concentration.; type: functional, Homo sapiens; parameters: scale not given: the % may be the effect or the level left; how it was run: as §1
# HepG2 [13] = experiment: Inhibition of fatty acid synthesis in HepG2 cells was measured at 30 uM concentration.; type: functional, Homo sapiens; parameters: scale not given: the % may be the effect or the level left; how it was run: as §1
# HepG2 [14] = experiment: Inhibition of cholesterol synthesis in HepG2 cells was measured at 30 uM concentration.; type: functional, Homo sapiens; parameters: scale not given: the % may be the effect or the level left; how it was run: as §1
# HepG2 [15] = experiment: Inhibition of ATP levels in HepG2 cells was measured at 15 uM concentration.; type: functional, Homo sapiens; parameters: scale not given: the % may be the effect or the level left; how it was run: as §1
# HepG2 [16] = experiment: Inhibition of ATP levels in HepG2 cells was measured at 30 uM concentration.; type: functional, Homo sapiens; parameters: scale not given: the % may be the effect or the level left; how it was run: as §1
# HepG2 [17] = experiment: Inhibition of cholesterol synthesis in HepG2 cells was measured at 15 uM concentration.; type: functional, Homo sapiens; parameters: scale not given: the % may be the effect or the level left; how it was run: as §1
# HepG2 [18] = experiment: as §3; type: functional, Homo sapiens; parameters: scale not given: the % may be the effect or the level left; how it was run: as §1; remark: listed apart in the source
# HepG2 [19] = experiment: Inhibition of ATP levels in HepG2 cells was measured at 1 uM concentration.; type: functional, Homo sapiens; parameters: scale not given: the % may be the effect or the level left; how it was run: as §1
# HepG2 [20] = experiment: Inhibition of ATP levels in HepG2 cells was measured at 100 uM concentration.; type: functional, Homo sapiens; parameters: scale not given: the % may be the effect or the level left; how it was run: as §1
# HepG2 [21] = experiment: Inhibition of cholesterol synthesis in HepG2 cells was measured at 100 uM concentration.; type: functional, Homo sapiens; parameters: scale not given: the % may be the effect or the level left; how it was run: as §1
# ATP-citrate synthase [22] = molecular target: T1, ATP-citrate synthase (Rattus norvegicus, UniProt P16638); experiment: Inhibitory activity was tested against rat ATP-Citrate Lyase (ACL) enzyme
# T1 sequence (P16638 whole entry): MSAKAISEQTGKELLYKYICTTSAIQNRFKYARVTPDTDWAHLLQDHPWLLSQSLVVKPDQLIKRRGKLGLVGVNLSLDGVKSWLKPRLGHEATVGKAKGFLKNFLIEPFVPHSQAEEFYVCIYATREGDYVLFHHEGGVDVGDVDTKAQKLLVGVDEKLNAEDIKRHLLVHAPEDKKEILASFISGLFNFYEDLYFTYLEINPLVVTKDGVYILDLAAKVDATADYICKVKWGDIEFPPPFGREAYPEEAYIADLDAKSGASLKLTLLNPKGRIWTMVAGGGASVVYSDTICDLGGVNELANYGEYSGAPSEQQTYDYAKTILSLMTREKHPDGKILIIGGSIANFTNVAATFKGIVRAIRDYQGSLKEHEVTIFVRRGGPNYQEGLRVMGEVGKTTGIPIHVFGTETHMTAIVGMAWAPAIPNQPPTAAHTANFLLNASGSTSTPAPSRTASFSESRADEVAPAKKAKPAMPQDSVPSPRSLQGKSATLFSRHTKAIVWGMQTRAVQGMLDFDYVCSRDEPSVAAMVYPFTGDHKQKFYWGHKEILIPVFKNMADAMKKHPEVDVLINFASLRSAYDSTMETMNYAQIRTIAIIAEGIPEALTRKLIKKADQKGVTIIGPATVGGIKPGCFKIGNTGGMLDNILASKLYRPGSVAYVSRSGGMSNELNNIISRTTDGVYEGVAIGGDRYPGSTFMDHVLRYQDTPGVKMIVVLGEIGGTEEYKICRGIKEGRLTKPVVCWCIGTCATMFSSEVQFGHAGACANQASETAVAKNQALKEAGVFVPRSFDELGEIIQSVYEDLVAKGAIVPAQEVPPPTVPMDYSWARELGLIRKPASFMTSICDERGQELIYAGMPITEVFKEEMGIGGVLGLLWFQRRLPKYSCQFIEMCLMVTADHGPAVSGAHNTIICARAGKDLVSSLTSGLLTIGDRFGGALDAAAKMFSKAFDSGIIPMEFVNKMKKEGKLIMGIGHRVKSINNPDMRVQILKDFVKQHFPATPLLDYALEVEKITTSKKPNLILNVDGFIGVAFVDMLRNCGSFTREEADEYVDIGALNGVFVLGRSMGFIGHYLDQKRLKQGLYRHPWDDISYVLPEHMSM
# ATP-citrate synthase [23] = molecular target: T2, ATP-citrate synthase (Homo sapiens, UniProt P53396); experiment: Inhibitory activity was tested against human recombinant ATP-Citrate Lyase (ACL) enzyme
# T2 sequence (P53396 whole entry): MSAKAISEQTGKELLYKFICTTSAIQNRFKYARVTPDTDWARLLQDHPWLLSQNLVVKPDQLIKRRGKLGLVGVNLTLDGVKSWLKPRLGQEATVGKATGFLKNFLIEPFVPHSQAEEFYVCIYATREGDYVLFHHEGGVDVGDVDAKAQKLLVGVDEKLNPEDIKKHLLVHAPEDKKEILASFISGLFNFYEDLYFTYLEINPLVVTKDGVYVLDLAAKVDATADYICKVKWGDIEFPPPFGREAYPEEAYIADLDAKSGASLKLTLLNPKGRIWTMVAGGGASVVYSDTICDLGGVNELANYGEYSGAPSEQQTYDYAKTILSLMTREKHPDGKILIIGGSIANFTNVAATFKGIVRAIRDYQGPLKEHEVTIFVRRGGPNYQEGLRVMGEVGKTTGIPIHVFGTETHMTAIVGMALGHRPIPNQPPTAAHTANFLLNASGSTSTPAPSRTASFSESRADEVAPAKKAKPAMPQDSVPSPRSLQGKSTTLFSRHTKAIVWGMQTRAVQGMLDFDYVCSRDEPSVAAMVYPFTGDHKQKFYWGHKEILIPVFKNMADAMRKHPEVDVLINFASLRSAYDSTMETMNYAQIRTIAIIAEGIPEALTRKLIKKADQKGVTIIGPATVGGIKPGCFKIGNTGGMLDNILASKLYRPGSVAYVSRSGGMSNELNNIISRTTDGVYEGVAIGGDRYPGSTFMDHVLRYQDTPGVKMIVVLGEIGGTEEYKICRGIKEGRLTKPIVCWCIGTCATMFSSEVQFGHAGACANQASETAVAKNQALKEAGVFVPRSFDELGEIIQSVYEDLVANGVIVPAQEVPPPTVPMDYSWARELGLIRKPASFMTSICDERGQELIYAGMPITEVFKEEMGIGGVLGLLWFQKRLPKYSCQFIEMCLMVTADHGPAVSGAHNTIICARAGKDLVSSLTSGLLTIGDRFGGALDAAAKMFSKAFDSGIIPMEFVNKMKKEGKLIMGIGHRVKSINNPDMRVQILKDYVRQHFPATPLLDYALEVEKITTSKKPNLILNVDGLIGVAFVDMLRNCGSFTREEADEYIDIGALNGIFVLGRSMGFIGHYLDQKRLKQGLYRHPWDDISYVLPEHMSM
# How it was run: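 Recombinant human ACL enzyme. Compounds purified as γ-lactones were hydrolysed back to the open hydroxy diacid with excess aqueous NaOH before being added to the assay buffer mix. Potency is reported as the reversible Ki for enzyme inhibition.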
smiles,measurement,setting,value
Cc1cn(-c2cc(Cl)ccc2CCCCCC[C@@H]2C[C@](O)(CC(=O)O)C(=O)O2)cc1C,Control,HepG2 [1],96%
same,Control,HepG2 [2],82%
same,Control,HepG2 [3],102%
same,Control,HepG2 [4],75% and 89%
same,Reduction,Rattus norvegicus [5],10%
same,Control,HepG2 [6],96% and 101%
same,Control,HepG2 [7],98%
same,Control,HepG2 [8],104%
same,Reduction,Rattus norvegicus [9],20%
O=C(O)C[C@@]1(O)C[C@@H](CCCCCCc2ccc(Cl)cc2Cl)OC1=O (stereo in doubt; (+)-77),Control,HepG2 [10],113%
same,Control,HepG2 [11],95%
same,Control,HepG2 [12],81%
same,Control,HepG2 [13],25%
same,Control,HepG2 [14],11%
same,Control,HepG2 [15],100%
same,Control,HepG2 [16],99%
same,Control,HepG2 [17],52% and 41%
same,Control,HepG2 [18],69%
O=C(O)[C@H](O)[C@@]1(O)C[C@@H](CCCCCCc2ccc(Cl)cc2Cl)OC1=O,Control,HepG2 [19],103%
same,Control,HepG2 [2],86%
same,Control,HepG2 [3],74%
same,Control,HepG2 [4],76%
same,Control,HepG2 [6],106%
same,Control,HepG2 [7],100%
same,Control,HepG2 [8],69%
O=C(O)C[C@@](O)(C[C@H](O)CCCCCCc1ccc(Cl)cc1Cl)C(=O)O (stereo in doubt; 45),Control,HepG2 [20],104%
same,Control,HepG2 [21],84%
same,Ki,ATP-citrate synthase [22],1000 nM
same,Ki,ATP-citrate synthase [23],1000 nM
